Mac1 fbg inh = blocks human CD11b/CD18 adhesion to fibrinogen; 93,000 tested, 0.54% active; P05107+P11215; K562 CD11b/CD18 adhesion to fibrinogen, ATPlite luminescence; Mn2+ added to activate the integrin; AID 1497; inhibition, % at 10 µM;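 active = primary inhibition of 50% or more at 10 µM, then 40% or more on retest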
SF-1 act = SF-1 (human) activation; Q13285; CHO-K1 Gal4-SF-1 LBD luciferase reporter; % increase over DMSO SF-1-specific signal; activation, % at 10 µM; 65,000 tested, 1.9% active;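 active = activation above the mean activation of all tested compounds plus 3 SD, cut at about 50% in these data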
Target sequence (Q13285 whole entry, looked up, the tested form may be a part): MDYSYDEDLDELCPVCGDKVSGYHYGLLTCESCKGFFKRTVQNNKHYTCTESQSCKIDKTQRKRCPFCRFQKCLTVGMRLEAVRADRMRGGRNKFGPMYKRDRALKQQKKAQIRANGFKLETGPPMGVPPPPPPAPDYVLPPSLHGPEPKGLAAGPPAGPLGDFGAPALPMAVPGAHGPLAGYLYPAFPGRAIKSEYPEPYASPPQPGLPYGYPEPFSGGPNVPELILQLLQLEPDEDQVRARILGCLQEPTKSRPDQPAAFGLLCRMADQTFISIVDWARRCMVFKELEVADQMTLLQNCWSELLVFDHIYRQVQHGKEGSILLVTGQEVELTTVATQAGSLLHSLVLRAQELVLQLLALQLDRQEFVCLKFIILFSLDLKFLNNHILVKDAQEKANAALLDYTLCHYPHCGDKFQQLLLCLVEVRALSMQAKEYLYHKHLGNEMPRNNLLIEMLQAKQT
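material = CHO-K1 cells with Gal4–hSF-1 LBD chimera plus Gal4-driven luciferase | compound = 10 µM single point, 1% DMSO | incubation = 20 h compound exposure at 37 °C after 1 h cell settling | measured by = SteadyLite luciferase luminescence | evaluation = percent activation relative to DMSO median and mock-transfected background | control set = DMSO negative control and −SF1 background wells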
RORa activator = activators of human nuclear receptor RORA | 65,000 tested, 1.5% active | CHO-K1 Gal4-RORA LBD luciferase reporter, luminescence; percent increase over mock-subtracted basal signal | activation, % at 10 µM | AID 560 | P35398;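 active = activation above the mean of all tested compounds plus 3 SD, cut at about 49% in these data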;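 also: 0% = DMSO-treated RORA cells and 100% = added signal equal to DMSO minus mock-transfected cells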
Calb biofilm kill = kills Candida albicans biofilms; inhibition, % at 6 µM; C. albicans biofilm + clotrimazole, Alamar Blue; 85,000 tested, 0.14% active;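 active = inhibition above 20%; inactive = inhibition below 20%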;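 also: preformed 24 hr biofilms exposed to compound for 48 hr; 0% = biofilm without compound and 100% = blank killed by clotrimazole plus chlorhexidine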
MT1-MMP txn act = activates MT1-MMP transcription; HT1080 MT1-MMP promoter luciferase reporter, luminescence, overnight; active compounds read high; activation factor at 10 µM; 86,000 tested, 0.16% active; AID 750;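 active = activation factor of at least 2 for MT1-MMP transcription at 10 µM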
CD11b adhes enh = CD11b/CD18-fibrinogen binding enhancement; 93,000 tested, 0.07% active; K562 CD11b/CD18 adhesion to fibrinogen, ATPlite luminescence; activation, % at 10 µM; P05107+P11215;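 active = 10 µM primary screen giving 50% or more activity, confirmed by 40% or more on retest at that dose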
Numbers without * were called inactive. This is a sample that favours compounds with a hit; in the whole collection about 2.2% have one here.

CC1=CN2C(=N)/C(=C\c3cn(CCCOc4ccccc4)c4ccccc34)C(=O)N=C2S1 was read as Mac1 fbg inh 18 and CD11b adhes enh 2.
CC1(c2ccccc2)CC(C)(C)N2C(=O)/C(=C3\SC(=S)NC3=O)c3cccc1c32 (stereo not given) was read as Mac1 fbg inh 100* and CD11b adhes enh -5.
Cc1ccc2c(c1)C(N1CCCC1=O)CC(c1ccco1)N2 (stereo not given) was read as Mac1 fbg inh 57, SF-1 act 58*, RORa activator 52*, MT1-MMP txn act 0.2 and CD11b adhes enh -4.
Screening CC(C)Cn1cnc2c(c(-c3ccccc3)c(-c3ccccc3)n2Cc2ccco2)c1=N returned Mac1 fbg inh 14, Calb biofilm kill 11 and CD11b adhes enh -1.
CCCc1cc(C(=O)Nc2ccc(F)cc2F)no1 was read as Mac1 fbg inh 13, Calb biofilm kill 9 and CD11b adhes enh -4.
CCCCc1ccc(S(=O)(=O)NCCc2ccncc2)cc1 was read as Mac1 fbg inh 65*, SF-1 act -10, RORa activator -7, Calb biofilm kill 8, MT1-MMP txn act 1.2 and CD11b adhes enh -8.
Screening Cc1cc(NC(=O)c2noc3c2CCCC3)no1 returned Mac1 fbg inh -6, SF-1 act 13, RORa activator 7, Calb biofilm kill 3, MT1-MMP txn act 1.3 and CD11b adhes enh 2.
Cc1nc(NC(=O)c2ccc(Br)s2)sc1C(=O)N(C)C was read as Mac1 fbg inh -47, SF-1 act 107*, RORa activator 70*, Calb biofilm kill 5, MT1-MMP txn act 1.2 and CD11b adhes enh 0.
For O=C(Nc1ccc(N2CCOCC2)c(Cl)c1)c1cccnc1Cl the results were Calb biofilm kill 3 and MT1-MMP txn act 1.4.
`CCCc1cc(C(=O)Nc2cccnc2)no1` gave Mac1 fbg inh -5, SF-1 act -1, RORa activator 14, Calb biofilm kill 0, MT1-MMP txn act 1.4 and CD11b adhes enh -2.
For CCn1nccc1C(=O)Nc1cc(Cl)ccc1Cl the results were Mac1 fbg inh 4, SF-1 act 3, RORa activator -5, Calb biofilm kill 8, MT1-MMP txn act 1 and CD11b adhes enh 4.
`Oc1ccccc1-c1cc(-c2ccc3c(c2)OCCO3)n[nH]1` gave Mac1 fbg inh 34, SF-1 act 36, RORa activator 55*, Calb biofilm kill 2, MT1-MMP txn act 0.2 and CD11b adhes enh 1.
`O=C(Cn1cnc2ccccc2c1=O)c1ccc2c(c1)OCCO2` gave Mac1 fbg inh -16, SF-1 act 75*, RORa activator 39, Calb biofilm kill 8, MT1-MMP txn act 1.1 and CD11b adhes enh -2.
For CCN1/C(=C/c2ccc3ccccc3[n+]2CC)C=Cc2ccccc21 the results were Mac1 fbg inh 94*, Calb biofilm kill -1, MT1-MMP txn act 0.4 and CD11b adhes enh -6.
For CCOc1ccc(C(=O)Nc2cccc(-c3nc4cccnc4o3)c2)cc1Cl the results were Mac1 fbg inh -2, SF-1 act -13, RORa activator -6 and CD11b adhes enh 55*.
Screening CCn1nnc(NC(=O)COc2ccc(C3CCCCC3)cc2)n1 returned Mac1 fbg inh 74*, SF-1 act -9, RORa activator 3, Calb biofilm kill 9, MT1-MMP txn act 1 and CD11b adhes enh -9.
O=C(Nc1ccc(-c2noc(CCc3ccccc3)n2)cc1)c1ccco1 was read as Mac1 fbg inh -2, SF-1 act 23, RORa activator 72*, Calb biofilm kill 5, MT1-MMP txn act 1.3 and CD11b adhes enh 3.
For Cc1ccc2[nH]c3c(NCc4ccco4)ncnc3c2c1 the results were Mac1 fbg inh 76*, SF-1 act -18, RORa activator -8, Calb biofilm kill 8, MT1-MMP txn act 1.9 and CD11b adhes enh -7.
`C/C(=N\O)c1ccc2c3c([nH]c2c1)CCCC3` gave Mac1 fbg inh -1, SF-1 act 64*, RORa activator 54*, MT1-MMP txn act 1.3 and CD11b adhes enh 4.
Cc1ccc(N2C(=O)[C@@H]3C(C(=O)C(c4ccccc4)c4ccccc4)=NN[C@@H]3C2=O)cc1 was read as Mac1 fbg inh 12 and CD11b adhes enh -1.
CC(=NC1CCCC1)c1c(C)[nH]n(-c2nc3ccccc3s2)c1=O was read as Mac1 fbg inh 0, SF-1 act 71*, RORa activator 8, Calb biofilm kill 5, MT1-MMP txn act 0.8 and CD11b adhes enh -4.
For CC(=Nc1cccc(O)c1)c1sc2ccccc2c1O the results were Mac1 fbg inh 0, SF-1 act 94*, RORa activator 17, Calb biofilm kill 14, MT1-MMP txn act 1.8 and CD11b adhes enh -1.
For N#Cc1nc(COc2cccc(Cl)c2)oc1NCc1ccco1 the results were Mac1 fbg inh 5, SF-1 act 40, RORa activator 66*, Calb biofilm kill 13 and CD11b adhes enh -6.
For O=C(OCc1nc2ccccc2s1)c1cnccn1 the results were Mac1 fbg inh -2, SF-1 act 54*, RORa activator 53*, MT1-MMP txn act 1.7 and CD11b adhes enh -3.
For CC1CCc2c(sc(Nc3nc4c(F)cccc4s3)c2C(N)=O)C1 (stereo not given) the results were Mac1 fbg inh 61 and CD11b adhes enh 11.
For CCCCNc1ncnc2c1cnn2-c1ccc(Cl)cc1 the results were Mac1 fbg inh 17, SF-1 act 90*, RORa activator 109*, Calb biofilm kill 6, MT1-MMP txn act 1.6 and CD11b adhes enh 1.
CC(C)OC1=C(OC(C)C)C(O)(C#CCN(C(=O)/C=C/c2ccccc2)C(C)(C)C)C1=O (stereo not given) was read as MT1-MMP txn act 1.1.
Fc1ccc(NC(=S)Nc2ccc(F)c(Cl)c2)cc1Cl was read as Mac1 fbg inh 92* and CD11b adhes enh -7.
CNC(=O)[C@@]1(C)C=C[C@@H](Cc2ccccc2)N1C(=O)OC was read as MT1-MMP txn act 1.
COC(=O)C1C(=O)c2c([nH]c(C(=O)OCC3CCCO3)c2C)CC1C (stereo not given) was read as Mac1 fbg inh -1, SF-1 act 47, RORa activator 46, Calb biofilm kill 7, MT1-MMP txn act 1.4 and CD11b adhes enh 4.
Screening CC(C)COc1ccc(-c2nnc(-c3ccncc3)o2)cc1 returned Mac1 fbg inh 1, SF-1 act 85*, RORa activator 33, Calb biofilm kill 0, MT1-MMP txn act 1.8 and CD11b adhes enh -2.
O=C(OCC(=O)N1CCCCCC1)c1cccs1 was read as Mac1 fbg inh -16, SF-1 act 55*, RORa activator 14, Calb biofilm kill 8, MT1-MMP txn act 1.6 and CD11b adhes enh -1.
Cc1ccc(-c2cc3nc(C)cc(NCc4ccco4)n3n2)cc1 was read as Mac1 fbg inh 19, SF-1 act 51*, RORa activator 59*, Calb biofilm kill 5, MT1-MMP txn act 1.5 and CD11b adhes enh -7.
